Source: ChEMBL document CHEMBL2321839, “Novel limonene and citral based 2,5-disubstituted-1,3,4-oxadiazoles: a natural product coupled approach to semicarbazones for antiepileptic activity” (Bioorg Med Chem Lett, 2013)
Active and inactive are the calls of the source. The rule behind the calls is not given here.

Tests used:
[1] = test system: Rattus norvegicus; assay: Antiepileptic activity in Wistar rat assessed as protection against scSTY-induced seizures at 300 mg/kg, ip measured after 4 hrs; assay type: functional, organism-based; design: dose 300 mg/kg
Procedure, shortened: (§1)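 Male Wistar rats (100–150 g), compounds given ip at 30, 100 and 300 mg/kg. Seizures induced by subcutaneous strychnine (scSTY). Activity read 0.5 and 4.0 h after dosing. Reported as the minimal dose active in at least half of the animals; a dash means no activity at 300 mg/kg.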

[2] = test system: Mus musculus; assay: Neurotoxicity against Swiss albino mouse by rotarod test at 300 mg/kg, ip after 4 hrs; assay type: toxicity, organism-based; design: dose 300 mg/kg, route intraperitoneal; details: in vivo
Procedure, shortened: (§2)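 Acute neurotoxicity tested by rotorod in male Swiss albino mice (18–25 g) given 30, 100 or 300 mg/kg ip. Read at 0.5 and 4.0 h post-dose. Result is the minimal dose causing toxicity in half or more of the animals; a dash means none up to 300 mg/kg.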

[3] = test system: Mus musculus; assay: Antiepileptic activity in Swiss albino mouse assessed as protection against maximal-electric shock-induced seizures at 300 mg/kg, ip measured after 4 hrs; assay type: functional, organism-based; design: dose 300 mg/kg
Procedure, shortened: (§3)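 Male Swiss albino mice (18–25 g), compounds given ip at 30, 100 and 300 mg/kg. Seizures induced by maximal electroshock (MES) or subcutaneous pentylenetetrazole (scPTZ). Protection scored at 0.5 and 4.0 h after dosing.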

[4] = test system: Mus musculus; assay: Antiepileptic activity in ip dosed Swiss albino mouse assessed as protection against scPTZ-induced seizures after 0.5 hrs; assay type: functional; details: read-out: MED; procedure, shortened: as §3
[5] = test system: Mus musculus; assay: Antiepileptic activity in Swiss albino mouse assessed as protection against scPTZ-induced seizures at 300 mg/kg, ip measured after 4 hrs; assay type: functional, organism-based; design: dose 300 mg/kg; procedure, shortened: as §3
[6] = test system: Mus musculus; assay: Antiepileptic activity in ip dosed Swiss albino mouse assessed as protection against maximal-electric shock-induced seizures after 0.5 hrs; assay type: functional; details: read-out: MED; procedure, shortened: as §3
[7] = test system: Mus musculus; assay: Neurotoxicity against Swiss albino mouse by rotarod test at 300 mg/kg, ip after 0.5 hrs; assay type: toxicity, organism-based; design: dose 300 mg/kg, route intraperitoneal; details: in vivo; procedure, shortened: as §2
[8] = test system: Rattus norvegicus; assay: Antiepileptic activity in ip dosed Wistar rat assessed as protection against scSTY-induced seizures after 0.5 hrs; assay type: functional; details: read-out: MED
Procedure, shortened: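 Subcutaneous strychnine seizure test in Wistar rats (male, 100–150 g), compounds given ip at 30, 100 and 300 mg/kg. Protection read 0.5 and 4.0 h after dosing.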

[9] = test system: Mus musculus; assay: Neurotoxicity against ip dosed Swiss albino mouse after 4 hrs by rotarod test; assay type: toxicity, organism-based; details: in vivo; procedure, shortened: as §2
[10] = test system: Rattus norvegicus; assay: Antiepileptic activity in Wistar rat assessed as protection against scSTY-induced seizures at 300 mg/kg, ip measured after 0.5 hrs; assay type: functional, organism-based; design: dose 300 mg/kg; procedure, shortened: as §1
[11] = test system: Mus musculus; assay: Antiepileptic activity in ip dosed Swiss albino mouse assessed as protection against scPTZ-induced seizures after 4 hrs; assay type: functional; details: read-out: MED; procedure, shortened: as §3
[12] = test system: Mus musculus; assay: Neurotoxicity against ip dosed Swiss albino mouse after 0.5 hrs by rotarod test; assay type: toxicity, organism-based; details: in vivo; procedure, shortened: as §2
[13] = test system: Mus musculus; assay: Antiepileptic activity in ip dosed Swiss albino mouse assessed as protection against maximal-electric shock-induced seizures after 4 hrs; assay type: functional; details: read-out: MED; procedure, shortened: as §3
[14] = test system: Mus musculus; assay: Antiepileptic activity in Swiss albino mouse assessed as protection against maximal-electric shock-induced seizures at 300 mg/kg, ip measured after 0.5 hrs; assay type: functional, organism-based; design: dose 300 mg/kg; procedure, shortened: as §3
[15] = test system: Rattus norvegicus; assay: Antiepileptic activity in Wistar rat assessed as GABA level in cerebellum per 100 mg at 30 mg/kg ip after 2 hrs (reference value: 23.48+/- 2.48 ug); assay type: functional; details: route intraperitoneal
[16] = test system: Rattus norvegicus; assay: Antiepileptic activity in Wistar rat assessed as GABA level in midbrain per 100 mg at 30 mg/kg ip after 2 hrs (reference value: 35.42 +/- 2.14 ug); assay type: functional; details: route intraperitoneal
[17] = test system: Rattus norvegicus; assay: Antiepileptic activity in Wistar rat assessed as GABA level in medulla oblangata per 100 mg at 30 mg/kg ip after 2 hrs (reference value: 31.86 +/- 4.65 ug); assay type: functional, Medulla oblongata; details: route intraperitoneal
[18] = test system: Rattus norvegicus; assay: Neurotoxicity in Wistar rat at 30 mg/kg, po measured at 0.5 hrs by rotarod test; assay type: toxicity, organism-based; design: dose 30 mg/kg, route oral; details: in vivo
Procedure, shortened: (§4)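 Neurotoxicity assessed in Wistar rats (100–150 g) after a 30 mg/kg oral dose, read at 0.25, 0.5, 1, 2 and 4 h.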

[19] = test system: Rattus norvegicus; assay: Antiepileptic activity in Wistar rat assessed as protection against maximal electric shock-induced seizures at 30 mg/kg, po measured at 1 hr; assay type: functional
Procedure, shortened: (§5)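 Single oral dose of 30 mg/kg in Wistar rats (100–150 g), tested by MES challenge at 0.25, 0.5, 1, 2 and 4 h.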

[20] = test system: Rattus norvegicus; assay: Antiepileptic activity in Wistar rat assessed as protection against maximal electric shock-induced seizures at 30 mg/kg, po measured at 0.5 hrs; assay type: functional; procedure, shortened: as §5
[21] = test system: Rattus norvegicus; assay: Antiepileptic activity in Wistar rat assessed as GABA level in cerebellum per 100 mg at 100 mg/kg ip after 2 hrs (reference value: 23.48+/- 2.48 ug); assay type: functional; details: route intraperitoneal
[22] = test system: Rattus norvegicus; assay: Antiepileptic activity in Wistar rat assessed as protection against maximal electric shock-induced seizures at 30 mg/kg, po measured at 4 hrs; assay type: functional; procedure, shortened: as §5
[23] = test system: Rattus norvegicus; assay: Neurotoxicity in Wistar rat at 30 mg/kg, po measured at 1 hr by rotarod test; assay type: toxicity, organism-based; design: dose 30 mg/kg, route oral; details: in vivo; procedure, shortened: as §4
[24] = test system: Rattus norvegicus; assay: Neurotoxicity in Wistar rat at 30 mg/kg, po measured at 2 hrs by rotarod test; assay type: toxicity, organism-based; design: dose 30 mg/kg, route oral; details: in vivo; procedure, shortened: as §4
[25] = test system: Rattus norvegicus; assay: Antiepileptic activity in Wistar rat assessed as GABA level in medulla oblangata per 100 mg at 100 mg/kg ip after 2 hrs (reference value: 31.86 +/- 4.65 ug); assay type: functional, Medulla oblongata; details: route intraperitoneal
[26] = test system: Rattus norvegicus; assay: Antiepileptic activity in Wistar rat assessed as protection against maximal electric shock-induced seizures at 30 mg/kg, po measured at 0.25 hrs; assay type: functional; procedure, shortened: as §5
[27] = test system: Rattus norvegicus; assay: Antiepileptic activity in Wistar rat assessed as protection against maximal electric shock-induced seizures at 30 mg/kg, po measured at 2 hrs; assay type: functional; procedure, shortened: as §5
[28] = test system: Rattus norvegicus; assay: Antiepileptic activity in ip dosed Wistar rat assessed as protection against scSTY-induced seizures after 4 hrs; assay type: functional; details: read-out: MED; procedure, shortened: as §1
[29] = test system: Rattus norvegicus; assay: Antiepileptic activity in Wistar rat assessed as GABA level in midbrain per 100 mg at 100 mg/kg ip after 2 hrs (reference value: 35.42 +/- 2.14 ug); assay type: functional; details: route intraperitoneal
[30] = test system: Rattus norvegicus; assay: Neurotoxicity in Wistar rat at 30 mg/kg, po measured at 0.25 hrs by rotarod test; assay type: toxicity, organism-based; design: dose 30 mg/kg, route oral; details: in vivo; procedure, shortened: as §4
[31] = test system: Rattus norvegicus; assay: Neurotoxicity in Wistar rat at 30 mg/kg, po measured at 4 hrs by rotarod test; assay type: toxicity, organism-based; design: dose 30 mg/kg, route oral; details: in vivo; procedure, shortened: as §4
[32] = test system: Mus musculus; assay: Antiepileptic activity in Swiss albino mouse assessed as protection against scPTZ-induced seizures at 300 mg/kg, ip measured after 0.5 hrs; assay type: functional, organism-based; design: dose 300 mg/kg; procedure, shortened: as §3

With `CCCC(CCC)C(=O)[O-].[Na+]` [VALPROATE SODIUM] the Activity [1] was “inactive”, the Activity [2] was “Non-toxic” and the Activity [3] was “inactive”. The minimal effective dose [4] was 300 mg/kg, the Activity [5] was “inactive” and the minimal effective dose [6] was 300 mg/kg. The Activity [7] was “Non-toxic” and the minimal effective dose [8] was 300 mg/kg.
`NC(=O)N1c2ccccc2C=Cc2ccccc21` [CARBAMAZEPINE] was tested, and the Activity [1] was “inactive”, the MTC [9] was 300 mg/kg and the Activity [10] was “inactive”. It also gave a minimal effective dose [11] of 300 mg/kg, an MTC [12] of 100 mg/kg and a minimal effective dose [13] of 100 mg/kg. The minimal effective dose [4] was 100 mg/kg and the minimal effective dose [6] was 30 mg/kg.
With `CCC1(C)CC(=O)NC1=O` (centres undefined) [ETHOSUXIMIDE] the Activity [1] was “inactive”, the minimal effective dose [11] was 300 mg/kg and the Activity [2] was “Non-toxic”. The Activity [3] was “inactive”, the minimal effective dose [4] was 100 mg/kg and the Activity [14] was “inactive”. The Activity [7] was “Non-toxic” and the minimal effective dose [8] was 300 mg/kg.
Work on `CN1C(=O)CC(=O)N(c2ccccc2)c2cc(Cl)ccc21` [CLOBAZAM] yielded an Activity [15] of 35.44 µg, an Activity [16] of 69.51 µg and an Activity [17] of 47.53 µg.
`C=C(C)[C@@H]1CC=C(C)/C(=N/NC(=O)Nc2nnc(-c3ccc([N+](=O)[O-])cc3)o2)C1` was tested, and the Activity [18] was “Non-toxic”, the Activity [19] was 25% and the Activity [20] was 25%. For the same compound, the Activity [21] was 28.64 µg, the Activity [10] was “inactive” and the minimal effective dose [11] was 300 mg/kg. The Activity [22] was 50%, the Activity [23] was “Non-toxic” and the Activity [24] was “Non-toxic”. It also gave a minimal effective dose [13] of 300 mg/kg, an Activity [25] of 48.59 µg and an Activity [26] of 75%. For the same compound, the Activity [27] was 50%, the Activity [2] was “Non-toxic” and the minimal effective dose [28] was 300 mg/kg. The Activity [29] was 66.6 µg, the minimal effective dose [4] was 100 mg/kg and the minimal effective dose [6] was 100 mg/kg. The Activity [7] was “Non-toxic”, the Activity [30] was “Non-toxic” and the Activity [31] was “Non-toxic”.
With `C=C(C)[C@@H]1CC=C(C)/C(=N/NC(=O)Nc2nnc(-c3ccc(F)cc3)o2)C1` the Activity [18] was “Non-toxic”, the Activity [19] was 0% and the Activity [20] was 25%. The Activity [21] was 28.42 µg, the Activity [10] was “inactive” and the minimal effective dose [11] was 300 mg/kg. For the same compound, the Activity [22] was “inactive”, the Activity [23] was 0% and the Activity [24] was “Non-toxic”. For the same compound, the minimal effective dose [13] was 300 mg/kg, the Activity [25] was 42.4 µg and the Activity [26] was 25%. The Activity [27] was 25%, the Activity [2] was “Non-toxic” and the minimal effective dose [28] was 300 mg/kg. For the same compound, the Activity [29] was 43.56 µg, the minimal effective dose [6] was 100 mg/kg and the Activity [7] was “Non-toxic”. For the same compound, the Activity [32] was “inactive”, the Activity [30] was “Non-toxic” and the Activity [31] was “Non-toxic”.
